# Results as given in the EternaBench riboswitch data.
# System: MS2 coat protein
# Assay: apparent Kd, MS2 coat protein; higher = weaker binding; RNA-MaP array; FMN 200 µM where present
# Summary of the method: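 The apparent Kd is the median of filtered binding-curve fits, one per cluster, to green signal normalised to red-channel RNA signal and control-cluster median Fmax. The clusters were on Illumina sequencing chips, and stalled E. coli RNA polymerase had transcribed the designs on them. Titration used SNAP-549-labelled MS2 coat protein from 0.7 or 1.5 nM, doubling to 3 µM, without and then with constant ligand, in 100 mM Tris-HCl pH 7.5, 80 mM KCl, 4 mM MgCl2, BSA, DTT, yeast tRNA and Tween-20.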
# [1] = designed as: OFF switch for flavin mononucleotide, no ligand
# [2] = ligand present: flavin mononucleotide, designed as: OFF switch for flavin mononucleotide
# [3] = designed as: ON switch for flavin mononucleotide, no ligand
# [4] = ligand present: flavin mononucleotide, designed as: ON switch for flavin mononucleotide
Sequence,apparent Kd [1] [nM],apparent Kd [2] [nM],apparent Kd [3] [nM],apparent Kd [4] [nM]
AAUAUAAAGAGCUGGUAAAACUCAACAUGAGGAUCACCCAUGUAGGAUAUCAGCACGAUAAGUGCUGAGAAGGACAUCCAGCUC,16.3,17.1,–,–
AAUAUAAGAGCUGGUAACUCAAGAACAUGAGGAUCACCCAUGUAGGAUAUCAGCACGAUAAGUGCUGAGAAGGACAUCCAGCUC,15.3,19,–,–
AAUAUAGAGCUGGAAAUAAAACUCACAUGAGGAUCACCCAUGUAGGAUAUCAGCACGAUAAGUGCUGAGAAGGACAUCCAGCUC,15.2,15.2,–,–
AAUAUGAGCUGGUUUAAAACUCAAACAUGAGGAUCACCCAUGUAGGAUAUCAGCACGAUAAGUGCUGAGAAGGACAUCCAGCUC,15,18.9,–,–
AAUAUGUUGCAGAAGGCCAUGUUGUGGUAGUACCUCAUGACAUGAGGAUCACCCAUGUUUGUGUUGGAGGAUAUGCAAUAUAUU,37.7,201,–,–
AAUAUGUUGCAGAAGGUUAUAUUUUUUUAGUACCUCAUGACAUGAGGAUCACCCAUGUAUUUGUUGAAGGAUAUGCAAUAUAUU,23.1,20.8,–,–
AAUCCACAUGAGGAUCACCCAUGUCAGGAUAUCGUGUCGCGGGUUUCGGUCCGUGAUGCGAGAAGGGACGGCUG,31.9,53.1,–,–
AAUCGGGAGCAGAAGGCAUGUAAUAAGACAUGAGGAUCACCCAUGUAGUUAAGGCGAAAGCCGCAUGAGGAUAUGCUCCCGUAA,–,–,5.26,4.99
AAUCUAUUUAUGGGAUUACAAUAUGAGGAUAUCAUUCAUCUAUACAUGAGGAUCACCCAUGUUACUGAGAAGGCAUAUAUAAUA,–,–,14.1,9.85
AAUGGCCAAGGAUAUGAGACCUAAAACAUGAGGAUCACCCAUGUGGACUCAGCCGCGUGGUCAGAAGGUGGAACCA,13.8,14.8,–,–
AAUGGGCACCAGAAGGACAUGAGGAUCACCCAUGUAGGAUAUGGGCGUUGAAGAUGUCUGAUCGAGUUGCUGGAAAGAUAUGGG,–,–,311,73.4
AAUGGGUGUGUGAGGAUAUACGAUGGCAGUUGCCAGUAGAAGGUACAUGAGGAUCACCCAUGUGUCCAAAAGUG,13.2,16,–,–
AAUUAACACCAGAAGGACAUGAGGAUCACCCAUGUAGGAUAUGGGAGUGGGUCCGUUGGAGUUGGCCCGUCUCUGCGGGCUCGA,–,–,79.1,8.95
AAUUAACUCACAGGAUAUAGCAGAGGUCGCGUAAACUUACAGGCGACGAGGCUAGAAGGGUGACCACAUGAGGAUCACCCAUGU,–,–,648,98.8
AAUUAAUUAAUACAUGAGGAUCACCCAUGUAAUUAUUAGAUCAAGGAUAUCAGCUCGUUUAGAGCUGAGAAGGUGAUCACAUGU,–,–,373,109
AAUUAAUUAAUUAAUUGCUGACAUACAUGAGGAUCACCCAUGUAGGAUAUCGUCAGGAAUACUGACGAGAAGGACAUAGUCAGC,14.9,16.3,–,–
AAUUAGGUCACAGGAUAUACAACAACCAAUGCUGUAGAAGGGUGUCACAUACUUAGCUGACAUGAGGAUCACCCAUGUAUCCAC,–,–,172,68.2
AAUUAUUAUUGAGGAUAUCGUAUUGAAACAAUACGAGAAGGCGGAAUAAACAUGAGGAUCACCCAUGUGAGCCUGAUGCUUAUG,25,36.1,–,–
AAUUAUUGAUGAGGAUAUUGUGGUGAAACACGACGAGAAGGCAUAUGUCACAUGAGGAUCACCCAUGUGAGCCUUGUGGAUAUA,52,112,–,–
AAUUAUUUACAGAAGGAGUAAGAUUUUGUAUUACUAGGAUAUGUUAACAUGAGGAUCACCCAUGUGUUUGUUGGUUUUUUAUGU,16.1,14.8,–,–
AAUUGACACGUAGGAUAUCGAUCUAAUUUAAUUCGAGAAGGACGCACAUGAGGAUCACCCAUGUUUAAUGGAUUAGACAUGUUG,162,328,–,–
AAUUUACAUGAGGAUCACCCAUGUCAGGAUAUGGUUUUAUUUUUUUCUUUUCUUGAUUCCAGAAGGGACAGUUA,114,63.9,–,–
ACAAAUGGAGGAUAUACAUGAGGAUCACCCAUGUAUAUCCUACAUAUGUGAUAAUAAUGUAGAAGGCCAUUUGA,11.6,11.4,–,–
ACAAGAUCAGGAUAUACAUGAGGAUCACCCAUGUAUAUCAAAAAAGGGCCUUCUACAUGUAGAAGGGAUCUUGU,13.1,12.1,–,–
ACAAGAUCAGGAUAUACAUGAGGAUCACCCAUGUGUAUCAAAAGGGAACUUUCUUAAUGUAGAAGGGAUCUUGU,14.7,22.3,–,–
ACACAUGAGGAUCACCCAUGUAGCUGGCGUCUGCACCAGCCACAGGAUAUACGGCAACACAAGCCGUAGAAGGGUGAUAAACAC,–,–,67.5,21.6
ACACUGUGAGGAUAUACAUGAGGAUCACCCAUGUUAAGGAAGUCGUGGUUAAUUUAAGGUAGAAGGCGCUUAUU,41.3,42.8,–,–
ACAGAUCCUGACAUGAGGAUCACCCAUGUUAGAUUGUUAUGUCAGGAUAUUAUCUGGCAACCAGAUGAGAAGGGACGAUCUGUG,–,–,240,15.5

Sequence,apparent Kd [1] [nM],apparent Kd [2] [nM],apparent Kd [3] [nM],apparent Kd [4] [nM]
ACAGCACGAGGAUAUACAUGAGGAUCACCCAUGUCUGAGGGAAGGCGAACGCCCUUGUGUAGAAGGCGUUGAUC,91.4,112,–,–
ACAGGUGCAGGAUAUACAAUCGUGCUUCGGCACGUAAGAUCACAUGAGGAUCACCCAUGUAGAAGGGCACCUGU,44.9,447,–,–
ACAGUAUAUGUAGGAUAUCAUUGGUUAGGUAGGUGAGAAGGGCAUAGUACAUGAGGAUCACCCAUGUGUUGGUCCUCGCAGAAA,376,252,–,–
ACAUAAAUUCGAGGAUAUCGGUGAAAUAAUCUACGAGAAGGCGAUAAUGGUUAUAGACUUAUAGACAUGAGGAUCACCCAUGUA,–,–,26.2,25.6
ACAUAAAUUCGAGGAUAUCGGUGAUUUAAUUUACGAGAAGGCGAUAAAAGUUAUAAACUUAUAGACAUGAGGAUCACCCAUGUA,–,–,34.9,33.1
ACAUACGAUAGUAUGCCUGAGGGCAGAAGGCACAUGAGGAUCACCCAUGUAACGAUCUCUUCAAGUGAGGAUAUGUGCUCAUUG,49.8,52.2,–,–
ACAUGAGGAUCACCCAUGUACAUGGGUUUAAUUGUGUGUUACUAGGAUAUGUAUUUGAAUUUACAACAGAAGGAGUAUUACUGU,621,179,–,–
ACAUGAGGAUCACCCAUGUAGAGUGAAGAAGGUAGAUACUUGUGACUCUCCCAUGUACAUAGGACUGAGGAUAUUCUAAUAAUU,–,–,24.2,20.9
ACAUGAGGAUCACCCAUGUAGAGUGGAGAAGGUAGAUACUUGUGACUCUCCCAUGUACAUAGGACUGAGGAUAUUCUAAUAAUU,–,–,65.7,47.5
ACAUGAGGAUCACCCAUGUAUUACAUGGUUAAGUUUAUUAACAGAAGGCGAAAUUACCACUUUUUCGAGGAUAUGUAUUCUAUU,35.7,60.8,–,–
ACAUGAGGAUCACCCAUGUGAUGAUCUUCCAUGUCAUAUUUCAGAAGGCACGCAUCUUUAAUGAGUGAGGAUAUGGAAUAUGCG,674,410,–,–
ACAUGAGGAUCACCCAUGUUAAACGAGGAUAUUUGACUGCACAUGAGGUUCGCCCAUGUCCUGCCGAAGAAGGUGUGAAUAAUU,–,–,17.6,13.5
ACAUGAGGAUCACCCAUGUUAUCAGGGACUUCAAUUAUUUCUAGAAGGCUGUUUUCUUGUAAGUCAGAGGAUAUAGAAUUAAAU,14,15.1,–,–
ACAUGAGGAUCACCCAUGUUAUCCGGGACUUCAAUUGUUUCUAGAAGGCUGUCUGCUUGUUAGUCAGAGGAUAUAGAAUCAAAU,11.4,11,–,–
ACAUGAGGAUCACCCAUGUUCACAUAGGAUAUUGAUUUUAUUGGUUUUAGAAUAGUAAUUAACCUCAAGAAGGAUGCCAGUUCU,–,–,14,11.2
ACAUGAGGAUCUCCCAUGUAAAAUUAGGAUAUAUAACUGCACAUGAGGAUCACCCAUGUUUAACCGUAGAAGGGAUAAAUAAUU,–,–,–,786
ACAUGAGGAUGAGGAUAUUCAUACAUGAGGAUAGAAGAAGGCAUACAUGAGGAUCACCCAUGUAUACACAUGAGGAUCUCCCAU,25.5,30.5,–,–
ACAUGAUACAAGAAGGAUGUAUUAGAUUUGAUCAUAGGAUAUUGUUAUAUUGUUUACUCUAAUAACAUGAGGAUCACCCAUGUA,–,–,10.7,7.53
ACAUGAUAUGUAGGAUAUCACAACAUGAGUUUUAAAAUUGUAAUUUAGGAUUGAGAAGGACAUUUACAUGAGGAUCACCCAUGU,18.6,14.7,–,–
ACAUGAUAUGUAGGAUAUCACAACUUGUGUUAUAAAAUUGUAUUUUAGGAUUGAGAAGGACAUUUACAUGAGGAUCACCCAUGU,15.5,12.8,–,–
ACAUGCAUAGCGAUAUGAUCGAGAGAUCAUGUCGCUUUUAAAAGAAGGACAUGAGGAUCACCCAUGUAGGAUAUGGGAGCAUGA,–,–,53.4,13.2
ACAUGGAAGCAGGAUAUGCUUGUUUAAUUGUUUGCAGAAGGGCUAACAUGAGGAUCACCCAUGUAAGAGGUCUA,17,29.6,–,–
ACAUGUUAUACAGGAUAUGUUAUACAAUAAUCAAUCAGUUAUUAUGAUUUUACAGAAGGGUAUACAUGAGGAUCACCCAUGUUA,31.5,33.8,–,–
ACAUUGUAUGUGAGGAUAUCGAUGGGAUGGGUUGUCGAGAAGGCACAUGAGGAUCACCCAUGUGGGAAACAGCA,39.5,170,–,–
ACCAGAACAUGAGGAUCACCCAUGUAUCUAUACCAAGCGACACAGGAUAUACAAAGCGAAAGCGGGUAGAAGGGUGAUCAUGCA,–,–,63.5,182
ACCCAACAUGAGGAUCACCCAUGUCAGGAUAUCCAUCUAUACUCGAAAGAGUAUAGAUGGAGAAGGGACAGAGG,94.8,92.9,–,–
ACCGCACAUGAGGAUCACCCAUGUCAGGAUAUACAAGAAAAUCAGGCUAAUGCCUGAAGUAGAAGGGACGAGGA,22.4,14.2,–,–
